Test results as given in ChEMBL document CHEMBL1142073, “Synergistic activity of R207910 combined with pyrazinamide against murine tuberculosis” (2007).
Active and inactive are the calls of the source. The rule behind the calls is not given here.

Experiments:
[1] = test system: Mycobacterium tuberculosis; assay: Reduction of bacterial counts in Mycobacterium tuberculosis H37Rv infected Swiss mouse lung at 25 mg/kg, po for 5 days/week after 2 months; type: functional
Procedure, shortened: (§1)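 Female 4-week-old Swiss mice were infected in the tail vein with about 2 10 6 CFU of H37Rv, grown in Dubos broth for 7 days at 37 C. Gavage started 2 weeks post-infection, 5 days/week, with rifampin given 1 h before other drugs. Lung homogenates were plated for CFU; some groups had both lungs cultured undiluted. Mann-Whitney U test.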

[2] = test system: Mycobacterium tuberculosis; assay: Reduction of lung lesions in Mycobacterium tuberculosis H37Rv infected Swiss mouse at 25 mg/kg, po for 5 days/week after 1 month; type: functional, organism-based; set-up: dose 25 mg/kg
[3] = test system: Mycobacterium tuberculosis; assay: Reduction of lung lesions in Mycobacterium tuberculosis H37Rv infected Swiss mouse at 25 mg/kg, po for 5 days/week after 2 months; type: functional, organism-based; set-up: dose 25 mg/kg
[4] = test system: Mycobacterium tuberculosis; assay: Reduction of bacterial counts in Mycobacterium tuberculosis H37Rv infected Swiss mouse lung at 25 mg/kg, po for 5 days/week after 1 month; type: functional; procedure, shortened: as §1
[5] = test system: Mycobacterium tuberculosis; assay: Reduction of bacterial counts in Mycobacterium tuberculosis H37Rv infected Swiss mouse lung at 100 mg/kg, po for 5 days/week after 2 months; type: functional; procedure, shortened: as §1
[6] = test system: Mycobacterium tuberculosis; assay: Reduction of lung lesions in Mycobacterium tuberculosis H37Rv infected Swiss mouse at 100 mg/kg, po for 5 days/week after 2 months; type: functional, organism-based; set-up: dose 100 mg/kg
[7] = test system: Mycobacterium tuberculosis; assay: Reduction of bacterial counts in Mycobacterium tuberculosis H37Rv infected Swiss mouse lung at 100 mg/kg, po for 5 days/week after 1 month; type: functional; procedure, shortened: as §1
[8] = test system: Mycobacterium tuberculosis; assay: Reduction of lung lesions in Mycobacterium tuberculosis H37Rv infected Swiss mouse at 150 mg/kg, po for 5 days/week after 2 months; type: functional, organism-based; set-up: dose 150 mg/kg
[9] = test system: Mycobacterium tuberculosis; assay: Reduction of bacterial counts in Mycobacterium tuberculosis H37Rv infected Swiss mouse lung at 150 mg/kg, po for 5 days/week after 1 month; type: functional; procedure, shortened: as §1
[10] = test system: Mycobacterium tuberculosis; assay: Reduction of bacterial counts in Mycobacterium tuberculosis H37Rv infected Swiss mouse lung at 150 mg/kg, po for 5 days/week after 2 months; type: functional; procedure, shortened: as §1
[11] = test system: Mycobacterium tuberculosis; assay: Reduction of bacterial counts in Mycobacterium tuberculosis H37Rv infected Swiss mouse lung at 10 mg/kg, po for 5 days/week after 2 months; type: functional; procedure, shortened: as §1
[12] = test system: Mycobacterium tuberculosis; assay: Reduction of bacterial counts in Mycobacterium tuberculosis H37Rv infected Swiss mouse lung at 10 mg/kg, po for 5 days/week after 1 month; type: functional; procedure, shortened: as §1
[13] = test system: Mycobacterium tuberculosis; assay: Reduction of lung lesions in Mycobacterium tuberculosis H37Rv infected Swiss mouse at 10 mg/kg, po for 5 days/week after 2 months; type: functional, organism-based; set-up: dose 10 mg/kg

`COc1nc2ccc(Br)cc2cc1[C@@H](c1ccccc1)[C@@](O)(CCN(C)C)c1cccc2ccccc12` [BEDAQUILINE] was tested, and the Log10 cfu [1] was 2.3, the Activity [2] was “Active” and the Activity [3] was “Active”. The Log10 cfu [4] was 4.1.
For `NNC(=O)c1ccncc1` [ISONIAZID], the Log10 cfu [1] was 4.7, the Activity [3] was “Active” and the Log10 cfu [4] was 4.9.
`COc1c(N2C[C@@H]3CCCN[C@@H]3C2)c(F)cc2c(=O)c(C(=O)O)cn(C3CC3)c12` [MOXIFLOXACIN] was tested, and the Log10 cfu [5] was 4.3, the Activity [6] was “Active” and the Log10 cfu [7] was 5.5.
In the case of `NC(=O)c1cnccn1` [PYRAZINAMIDE], the Activity [8] is reported as “inactive”, the Log10 cfu [9] is reported as 6.2 and the Log10 cfu [10] is reported as 6.4.
For `CO[C@H]1/C=C/O[C@@]2(C)Oc3c(C)c(O)c4c(O)c(c(/C=N/N5CCN(C)CC5)c(O)c4c3C2=O)NC(=O)/C(C)=C\C=C\[C@H](C)[C@H](O)[C@@H](C)[C@@H](O)[C@@H](C)[C@H](OC(C)=O)[C@@H]1C` [RIFAMPIN], the Log10 cfu [11] was 4.1, the Log10 cfu [12] was 6 and the Activity [13] was “Active”.
